Measured values from ChEMBL document CHEMBL1144028, “Novel 2,3-dihydro-1,4-benzoxazines as potent and orally bioavailable inhibitors of tumor-driven angiogenesis” (J Med Chem, 2008).
≈ marks a conversion by molar mass, not a printed value.

Tests used:
[1] = target: Vascular endothelial growth factor receptor 2 (Homo sapiens, UniProt P35968); assay: Inhibition of KDR by HTRF assay
Outline: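 KDR read by homogeneous time-resolved fluorescence with a biotinylated gastrin substrate. IC50 is the mean of two or more separate determinations, each in duplicate.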

HUVEC [2] = assay: Inhibition of VEGF-induced proliferation of HUVEC cells; type: functional, cell-based; conditions: Homo sapiens
Outline: (§1)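 Human umbilical vein endothelial cell proliferation driven by VEGF or by FGF; IC50 is the mean of two or more separate determinations, each in duplicate.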

HUVEC [3] = assay: Inhibition of FGF-induced proliferation of HUVEC cells; type: functional, cell-based; conditions: Homo sapiens; outline: as §1
Angiopoietin-1 receptor = Angiopoietin-1 receptor (Homo sapiens, UniProt Q02763); assay: Inhibition of Tie2
[4] = target: Hepatocyte growth factor receptor (Homo sapiens, UniProt P08581); assay: Inhibition of c-Met
[5] = target: Tyrosine-protein kinase Lck (Homo sapiens, UniProt P06239); assay: Inhibition of Lck
[6] = Solubility in 0.01 N HCl; type: physicochemical
Outline: (§2)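 Equilibrium solubility measured in 0.01 N HCl, PBS (pH 7), and simulated intestinal fluid.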

[7] = Solubility in PBS at pH 7; type: physicochemical; outline: as §2
[8] = Solubility in simulated intestinal fluid; type: physicochemical; outline: as §2
[9] = Metabolic stability in human liver microsomes; type: ADME, Microsome; conditions: read-out: Stability
Outline: (§3)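 In vitro stability on incubation with human or rat liver microsomal preparations.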

[10] = Metabolic stability in rat liver microsomes; type: ADME, Microsome; conditions: read-out: Stability; outline: as §3
[11] = Clearance in Sprague-Dawley rat at 0.5 mg/kg, iv; type: ADME, organism-based; set-up: dose 0.5 mg/kg, route intravenous; conditions: in vivo
Outline: (§4)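 Male Sprague Dawley rats; single dose, 0.5 mg/kg iv or 2 mg/kg po; mean pharmacokinetic parameters reported.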

[12] = Volume of distribution at steady state in Sprague-Dawley rat at 0.5 mg/kg, iv; type: ADME, organism-based; set-up: dose 0.5 mg/kg, route intravenous; conditions: in vivo, read-out: Vdss; outline: as §4
[13] = Half life in Sprague-Dawley rat at 0.5 mg/kg, iv; type: ADME, organism-based; set-up: dose 0.5 mg/kg, route intravenous; conditions: in vivo; outline: as §4
[14] = AUC (0 to infinity) in Sprague-Dawley rat at 2 mg/kg, po; type: ADME, organism-based; set-up: time infinity, dose 2 mg/kg, route oral; conditions: plasma; outline: as §4
[15] = Cmax in Sprague-Dawley rat at 2 mg/kg, po; type: ADME, organism-based; set-up: dose 2 mg/kg, route oral; conditions: in vivo; outline: as §4
[16] = Tmax in Sprague-Dawley rat at 2 mg/kg, po; type: ADME, organism-based; set-up: dose 2 mg/kg, route oral; conditions: in vivo; outline: as §4
[17] = Oral bioavailability in Sprague-Dawley rat at 2 mg/kg, po; type: ADME, organism-based; conditions: in vivo; outline: as §4
[18] = AUC in VEGF-soaked disk implanted Sprague-Dawley rat at […]; type: ADME, organism-based; set-up: dose 0.16 mg/kg; conditions: plasma, read-out: ED50
[19] = Cmax in VEGF-soaked disk implanted Sprague-Dawley rat at […]; type: ADME, organism-based; set-up: dose 0.16 mg/kg; conditions: in vivo, read-out: ED50
[20] = 0.01 N HCl, read-out: Solubility
[21] = simulated intestinal fluid, read-out: Solubility

Vascular endothelial growth factor receptor 2, sequence (P35968 whole entry): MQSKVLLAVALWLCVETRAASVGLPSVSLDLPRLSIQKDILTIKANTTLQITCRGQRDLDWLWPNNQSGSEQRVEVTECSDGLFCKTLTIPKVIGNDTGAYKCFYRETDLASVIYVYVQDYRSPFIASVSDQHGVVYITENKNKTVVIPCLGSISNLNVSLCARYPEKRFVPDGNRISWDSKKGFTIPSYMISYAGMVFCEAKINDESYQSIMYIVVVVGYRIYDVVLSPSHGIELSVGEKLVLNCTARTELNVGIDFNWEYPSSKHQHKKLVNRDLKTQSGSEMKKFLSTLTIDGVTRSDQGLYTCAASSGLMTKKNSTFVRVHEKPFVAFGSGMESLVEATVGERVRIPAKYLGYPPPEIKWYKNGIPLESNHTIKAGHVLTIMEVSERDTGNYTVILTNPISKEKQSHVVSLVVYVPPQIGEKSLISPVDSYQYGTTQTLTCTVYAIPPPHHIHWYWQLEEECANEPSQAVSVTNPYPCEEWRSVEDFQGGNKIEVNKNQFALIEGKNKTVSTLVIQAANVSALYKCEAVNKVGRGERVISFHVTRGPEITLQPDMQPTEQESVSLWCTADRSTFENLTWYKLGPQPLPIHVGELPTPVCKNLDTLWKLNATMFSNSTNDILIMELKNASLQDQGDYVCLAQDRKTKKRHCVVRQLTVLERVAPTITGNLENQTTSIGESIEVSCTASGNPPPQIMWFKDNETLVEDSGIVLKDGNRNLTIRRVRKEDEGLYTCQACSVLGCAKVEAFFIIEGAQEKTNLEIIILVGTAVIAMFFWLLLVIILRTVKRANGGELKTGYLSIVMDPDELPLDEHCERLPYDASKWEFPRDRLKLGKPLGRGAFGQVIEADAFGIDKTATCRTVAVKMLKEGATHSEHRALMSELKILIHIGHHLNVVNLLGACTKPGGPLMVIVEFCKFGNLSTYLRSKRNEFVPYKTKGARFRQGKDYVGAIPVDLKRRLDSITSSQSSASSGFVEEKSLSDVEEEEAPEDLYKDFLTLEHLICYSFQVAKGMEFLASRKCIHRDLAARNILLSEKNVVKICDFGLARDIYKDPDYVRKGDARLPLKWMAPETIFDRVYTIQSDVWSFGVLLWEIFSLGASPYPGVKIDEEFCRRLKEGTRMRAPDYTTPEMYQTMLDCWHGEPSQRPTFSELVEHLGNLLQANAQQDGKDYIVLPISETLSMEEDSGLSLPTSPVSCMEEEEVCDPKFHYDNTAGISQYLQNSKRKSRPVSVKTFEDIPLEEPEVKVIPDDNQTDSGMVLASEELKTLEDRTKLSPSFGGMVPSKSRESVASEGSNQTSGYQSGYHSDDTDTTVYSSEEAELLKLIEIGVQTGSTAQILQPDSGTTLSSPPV
Tyrosine-protein kinase Lck, sequence (P06239 whole entry): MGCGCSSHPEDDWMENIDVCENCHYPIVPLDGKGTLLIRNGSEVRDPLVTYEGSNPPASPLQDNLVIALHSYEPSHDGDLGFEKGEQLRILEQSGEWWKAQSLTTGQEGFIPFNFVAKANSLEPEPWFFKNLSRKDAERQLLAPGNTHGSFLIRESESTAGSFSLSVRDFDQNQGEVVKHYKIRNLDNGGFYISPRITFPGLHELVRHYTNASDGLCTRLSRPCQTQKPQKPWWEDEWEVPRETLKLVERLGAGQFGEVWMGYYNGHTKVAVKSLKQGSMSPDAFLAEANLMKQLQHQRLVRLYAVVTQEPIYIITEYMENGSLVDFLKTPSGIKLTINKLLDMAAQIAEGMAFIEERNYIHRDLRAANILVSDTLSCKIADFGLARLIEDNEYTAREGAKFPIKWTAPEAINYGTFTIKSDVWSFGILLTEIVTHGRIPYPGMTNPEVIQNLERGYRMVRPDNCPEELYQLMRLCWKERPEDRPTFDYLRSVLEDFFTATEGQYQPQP
Hepatocyte growth factor receptor, sequence (P08581 whole entry): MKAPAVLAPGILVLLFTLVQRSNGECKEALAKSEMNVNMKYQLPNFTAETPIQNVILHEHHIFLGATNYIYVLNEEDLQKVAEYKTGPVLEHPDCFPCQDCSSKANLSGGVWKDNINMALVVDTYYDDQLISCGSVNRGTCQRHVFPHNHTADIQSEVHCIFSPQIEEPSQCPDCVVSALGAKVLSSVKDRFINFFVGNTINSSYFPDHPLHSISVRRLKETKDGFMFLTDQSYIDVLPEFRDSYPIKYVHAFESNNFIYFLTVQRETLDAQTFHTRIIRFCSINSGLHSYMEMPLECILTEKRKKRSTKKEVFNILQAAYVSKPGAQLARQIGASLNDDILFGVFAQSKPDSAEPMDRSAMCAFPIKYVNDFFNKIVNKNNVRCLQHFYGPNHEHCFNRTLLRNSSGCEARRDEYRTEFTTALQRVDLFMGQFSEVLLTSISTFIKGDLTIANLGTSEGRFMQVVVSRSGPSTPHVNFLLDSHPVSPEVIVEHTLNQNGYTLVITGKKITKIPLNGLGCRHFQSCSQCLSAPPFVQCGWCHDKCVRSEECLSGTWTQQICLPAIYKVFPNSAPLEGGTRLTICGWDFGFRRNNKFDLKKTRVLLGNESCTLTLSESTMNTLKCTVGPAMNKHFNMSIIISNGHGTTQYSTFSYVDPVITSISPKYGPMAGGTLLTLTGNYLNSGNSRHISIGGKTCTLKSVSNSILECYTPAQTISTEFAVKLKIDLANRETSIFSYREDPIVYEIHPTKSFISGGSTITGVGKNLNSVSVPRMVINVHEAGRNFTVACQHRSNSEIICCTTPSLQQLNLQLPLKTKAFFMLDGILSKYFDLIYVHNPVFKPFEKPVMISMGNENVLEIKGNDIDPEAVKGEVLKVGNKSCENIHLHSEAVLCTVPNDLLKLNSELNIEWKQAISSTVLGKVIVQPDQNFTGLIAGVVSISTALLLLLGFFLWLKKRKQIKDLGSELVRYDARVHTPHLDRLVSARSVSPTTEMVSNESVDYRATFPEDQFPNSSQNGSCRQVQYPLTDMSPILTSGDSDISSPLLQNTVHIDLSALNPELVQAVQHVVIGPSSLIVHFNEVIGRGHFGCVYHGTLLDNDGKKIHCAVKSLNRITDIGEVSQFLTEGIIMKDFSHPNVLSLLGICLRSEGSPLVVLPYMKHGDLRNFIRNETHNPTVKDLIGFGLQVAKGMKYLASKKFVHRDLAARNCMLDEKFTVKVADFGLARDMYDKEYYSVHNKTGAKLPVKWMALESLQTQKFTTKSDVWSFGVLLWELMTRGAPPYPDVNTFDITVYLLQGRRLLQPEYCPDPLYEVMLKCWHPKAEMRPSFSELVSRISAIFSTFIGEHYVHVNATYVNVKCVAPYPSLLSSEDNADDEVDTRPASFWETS
Angiopoietin-1 receptor, sequence (Q02763 whole entry): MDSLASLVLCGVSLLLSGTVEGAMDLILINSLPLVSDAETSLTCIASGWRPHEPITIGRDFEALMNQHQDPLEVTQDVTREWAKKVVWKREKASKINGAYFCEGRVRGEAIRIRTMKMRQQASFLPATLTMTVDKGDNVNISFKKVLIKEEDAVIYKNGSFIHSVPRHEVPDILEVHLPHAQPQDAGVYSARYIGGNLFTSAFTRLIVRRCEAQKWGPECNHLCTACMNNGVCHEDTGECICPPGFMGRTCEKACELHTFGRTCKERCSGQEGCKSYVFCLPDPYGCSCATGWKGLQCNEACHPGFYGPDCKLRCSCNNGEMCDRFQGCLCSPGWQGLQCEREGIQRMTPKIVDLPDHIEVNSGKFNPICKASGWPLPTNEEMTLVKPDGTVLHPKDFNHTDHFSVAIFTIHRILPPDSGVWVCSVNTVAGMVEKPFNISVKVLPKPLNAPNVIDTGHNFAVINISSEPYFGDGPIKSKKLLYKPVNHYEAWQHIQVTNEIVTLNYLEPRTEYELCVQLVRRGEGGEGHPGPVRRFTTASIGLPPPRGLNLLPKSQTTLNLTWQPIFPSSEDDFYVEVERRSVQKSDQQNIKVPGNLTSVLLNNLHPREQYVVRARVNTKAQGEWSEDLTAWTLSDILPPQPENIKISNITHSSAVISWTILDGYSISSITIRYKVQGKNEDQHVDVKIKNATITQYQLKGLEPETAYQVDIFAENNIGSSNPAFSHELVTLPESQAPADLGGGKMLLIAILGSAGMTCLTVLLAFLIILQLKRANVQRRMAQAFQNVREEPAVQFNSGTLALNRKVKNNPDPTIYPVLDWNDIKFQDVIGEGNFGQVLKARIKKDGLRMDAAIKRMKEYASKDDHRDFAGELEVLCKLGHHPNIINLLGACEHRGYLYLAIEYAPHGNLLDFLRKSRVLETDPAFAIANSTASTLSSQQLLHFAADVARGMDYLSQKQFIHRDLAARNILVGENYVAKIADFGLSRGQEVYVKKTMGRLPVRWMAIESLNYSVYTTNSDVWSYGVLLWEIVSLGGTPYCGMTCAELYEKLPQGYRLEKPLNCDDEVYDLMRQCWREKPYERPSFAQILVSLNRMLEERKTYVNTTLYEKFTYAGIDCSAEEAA

SMILES | IC50 [1] [nM] | IC50 (HUVEC [2]) [nM] | IC50 (HUVEC [3]) [nM] | IC50 (Angiopoietin-1 receptor) [nM] | IC50 [4] [nM] | IC50 [5] [nM] | solubility [6, 20] [µg/mL] | solubility [7] [µg/mL] | solubility [8, 21] [µg/mL] | further results
COc1cc2nccc(Oc3ccc4c(c3)OCCN4C(=O)N[C@H](C)c3ccccc3)c2cc1OC | 40 | 250 | 1100 | > 4000 | 210 | 78 |  |  |  | 
COc1cc2nccc(Oc3ccc4c(C(=O)Nc5cccc(Cl)c5)cccc4c3)c2cc1OC |  |  |  |  |  |  | 9.5 (≈ 19.6 µM) | < 1 | 36 (≈ 74.2 µM) | 
COc1cc2nccc(Oc3ccc4c(c3)OCCN4C(N)=O)c2cc1OC | 58 | 280 | 1100 | > 4000 | > 4000 | > 4000 |  |  |  | 
COc1cc2nccc(Oc3ccc4c(c3)OCCN4C(=O)Nc3ccc(C)cc3)c2cc1OC | 0.2 | 3 | 280 | 1000 | 370 | 63 | > 200 | < 1 | 22 (≈ 46.7 µM) | microsomal CLint [9]: 31 µL/min/mg; microsomal CLint [10]: 104 µL/min/mg; clearance [11]: 12 mL/min/kg; Vd [12]: 2.8 L/kg; half-life [13]: 4.4 h; AUC(0-inf) [14]: 1300 ng·h/mL; Cmax [15]: 300 ng/mL; Tmax [16]: 1 h; bioavailability [17]: 47%
COc1cc2nccc(Oc3ccc4c(c3)OCCN4C(=O)N[C@@H](C)c3ccccc3)c2cc1OC | 1 | 3 | 300 | 260 | 460 | 18 |  |  |  | microsomal CLint [9]: 543 µL/min/mg; microsomal CLint [10]: 188 µL/min/mg; clearance [11]: 16.3 mL/min/kg; Vd [12]: 1.4 L/kg; half-life [13]: 2.3 h
COc1cc2nccc(Oc3ccc4c(C(=O)Nc5ccc(F)cc5)cccc4c3)c2cc1OC |  |  |  |  |  |  | 67 (≈ 143 µM) | < 1 | 1.3 (≈ 2.77 µM) | 
COc1cc2nccc(Oc3ccc4c(c3)OCCN4C(=O)Nc3ccc(Cl)cc3)c2cc1OC |  |  |  |  |  |  |  |  |  | solubility ([6]; buffer): 28 µg/mL (≈ 56.9 µM); solubility ([8]; simulated gi fluid): 33 µg/mL (≈ 67.1 µM); microsomal CLint [9]: < 14 µL/min/mg; microsomal CLint [10]: 44 µL/min/mg; clearance [11]: 4 mL/min/kg; Vd [12]: 1.8 L/kg; half-life [13]: 6.4 h; AUC(0-inf) [14]: 7900 ng·h/mL; Cmax [15]: 810 ng/mL; Tmax [16]: 3.3 h; bioavailability [17]: 95%; AUC [18]: 2.8 µM·h; Cmax [19]: 180 nM
COc1cc2nccc(Oc3ccc4c(c3)OCCN4C(=O)NC(C)C)c2cc1OC | 40 | 52 | 1100 | > 4000 | 1200 | 1000 | > 200 | 3 (≈ 7.08 µM) | 14 (≈ 33.1 µM) | 
COc1cc2nccc(Oc3ccc4c(c3)OCCN4C(=O)Nc3ccc(C)cc3)c2cc1C(N)=O | 0.5 | 1 | 300 | 430 | 260 | 19 |  |  |  | microsomal CLint [9]: 62 µL/min/mg; microsomal CLint [10]: 96 µL/min/mg; clearance [11]: 14.3 mL/min/kg; Vd [12]: 1.4 L/kg; half-life [13]: 1.6 h; AUC(0-inf) [14]: 650 ng·h/mL; Cmax [15]: 160 ng/mL; Tmax [16]: 2.3 h; bioavailability [17]: 28%
COc1cc2nccc(Oc3ccc4c(c3)OCCN4C(=O)Nc3cccc(Cl)c3)c2cc1OC | 1 | 0.4 | 220 | 9 | 230 | 4 | 120 (≈ 244 µM) | < 1 | 28 (≈ 56.9 µM) | 
COc1cc2nccc(Oc3ccc4c(c3)OCCN4C(=O)Nc3ccccc3C)c2cc1OC | 1 | 45 | 910 | 1600 | 410 | 27 |  |  |  | 
COc1cc2nccc(Oc3ccc4c(c3)OCCN4C(=O)Nc3ccccc3Cl)c2cc1OC | 19 | 73 | 230 | 2200 | 290 | 2200 |  |  |  | 
COc1cc2nccc(Oc3ccc4c(c3)OCCN4C(=O)Nc3cccc(C)c3)c2cc1OC |  | 0.6 | 190 |  | 350 |  |  |  |  | 
CNC(=O)N1CCOc2cc(Oc3ccnc4cc(OC)c(OC)cc34)ccc21 | 40 | 100 | 370 | > 4000 | > 4000 | 2400 | > 200 | 46 (≈ 116 µM) | 130 (≈ 329 µM) | 
CNC(=O)c1cc(Oc2ccc3c(c2)OCCN3C(=O)Nc2ccc(C)cc2)ccn1 | 62 | > 1000 | > 1000 | > 4000 | > 4000 | > 4000 |  |  |  | 
COc1cc2nccc(Oc3ccc4c(C(=O)NC(C)C)cccc4c3)c2cc1OC |  |  |  |  |  |  | > 200 | < 1 | 5.6 (≈ 13.4 µM) | 
CCNC(=O)N1CCOc2cc(Oc3ccnc4cc(OC)c(OC)cc34)ccc21 | 1 | 23 | 780 | > 4000 | 1400 | 1500 |  |  |  | 
O=C(Nc1ccc(Cl)cc1)N1CCOc2cc(Oc3ncnc4[nH]ccc34)ccc21 | 77 | 230 | > 1000 | > 4000 | > 4000 | > 4000 |  |  |  | 
COc1cc2nccc(Oc3ccc4c(c3)OCCN4C(=O)NCc3ccc(C)cc3)c2cc1OC | 26 | 360 | 1100 | 1500 | 500 | 150 |  |  |  | 
COc1cc2nccc(Oc3ccc4c(c3)OCCN4C(=O)NCc3ccccc3)c2cc1OC | 53 | 237 | > 1100 | > 4000 | 1600 | 500 |  |  |  | 
CNC(=O)c1cc(Oc2ccc3c(c2)OCCN3C(=O)Nc2ccc(Cl)cc2)ccn1 | 95 | > 1000 | > 1000 | > 4000 | > 4000 | > 4000 |  |  |  | 
Cc1ccc(NC(=O)N2CCOc3cc(Oc4ncnc5[nH]ccc45)ccc32)cc1 | 26 | 230 | > 1000 | > 4000 | > 4000 | > 4000 |  |  |  | 
COc1cc2nccc(Oc3ccc4c(c3)OCCN4C(=O)Nc3ccc(Cl)cc3)c2cc1C(N)=O | 0.6 | 1 | 290 | 290 | 160 | 21 |  |  |  | microsomal CLint [9]: 48 µL/min/mg; microsomal CLint [10]: 25 µL/min/mg; clearance [11]: 3.17 mL/min/kg; Vd [12]: 0.5 L/kg; half-life [13]: 2.6 h; AUC(0-inf) [14]: 4500 ng·h/mL; Cmax [15]: 820 ng/mL; Tmax [16]: 2.3 h; bioavailability [17]: 46%
COc1cc2nccc(Oc3ccc4c(c3)OCCN4C(=O)Nc3ccc(F)cc3)c2cc1OC | 3 | 2 | 300 | 1500 | 1100 | 90 | > 200 | 3.3 (≈ 6.94 µM) | 41 (≈ 86.2 µM) | microsomal CLint [9]: 17 µL/min/mg; microsomal CLint [10]: 74 µL/min/mg; clearance [11]: 13.7 mL/min/kg; Vd [12]: 2.1 L/kg; half-life [13]: 3 h; AUC(0-inf) [14]: 2600 ng·h/mL; Cmax [15]: 410 ng/mL; Tmax [16]: 2.7 h; bioavailability [17]: 81%
CNC(=O)c1cccc2cc(Oc3ccnc4cc(OC)c(OC)cc34)ccc12 |  |  |  |  |  |  | > 200 | 1.4 (≈ 3.6 µM) | 3 (≈ 7.72 µM) | 
COc1cc2nccc(Oc3ccc4c(C(=O)Nc5ccc(Cl)cc5)cccc4c3)c2cc1OC |  | 8 |  |  |  |  |  | < 1 | 1.4 (≈ 2.89 µM) | 
COc1cc2nccc(Oc3ccc4c(c3)OCCN4C(=O)Nc3ccccc3)c2cc1OC | 1 | 0.6 | 340 | 386 | 650 | 188 |  |  |  | microsomal CLint [9]: 62 µL/min/mg; microsomal CLint [10]: 122 µL/min/mg; clearance [11]: 30 mL/min/kg; Vd [12]: 2.1 L/kg; half-life [13]: 1.2 h
COc1cc2nccc(Oc3ccc4c(C(=O)Nc5ccc(C)cc5)cccc4c3)c2cc1OC |  |  |  |  |  |  | > 200 | < 1 | 9.4 (≈ 20.2 µM) | 
